Source: ChEMBL document CHEMBL1132620, “Piperazine imidazo[1,5-a]quinoxaline ureas as high-affinity GABAA ligands of dual functionality” (J Med Chem, 1999)
Calls of active or inactive are those of the source. The rule behind the calls is not given here.

Key:
[1] = biological target: T1, GABA-A receptor; alpha-1/beta-2/gamma-2 (Homo sapiens) (UniProt P14867+P47870+P18507); experiment: (§1) In vitro GABA-mediated chloride current in A293 cells expressing GABA-A benzodiazepine receptor alpha-1-beta-2-gamma-2 subunits at 5 uM; type: functional, cell-based; conditions: HEK293
Rattus norvegicus = experiment: In vivo efficacy evaluated for ability to antagonize metrazole induced clonic convulsions in rat after ip injection; type: functional
[2] = biological target: T2, GABA-A receptor; anion channel (Rattus norvegicus) (UniProt O09028+P15431+P18506+P18508+P19969+P20236+P23574+P23576+P28471+P28473+P30191+P62813+P63079+P63138+Q91ZM7+Q9ES14); experiment: Shift in [35S]TBPS binding to GABA-A Benzodiazepine receptor of rat brain membrane
[3] = biological target: T1, GABA-A receptor; alpha-1/beta-2/gamma-2 (Homo sapiens); experiment: as §1; type: functional, cell-based; conditions: HEK293; remark: listed apart in the source
Mus musculus [4] = species on record: Mus musculus; experiment: Ability to antagonize the muscle relaxation effect in mice caused by a benzodiazepine full agonist, triazolam.; type: functional
How it was run: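 Muscle relaxation induced by triazolam; test compound and triazolam given separately, traction scored 30 min after dosing; ED50 for blocking the relaxant effect.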

Mus musculus [5] = experiment: In vivo acute electroshock physical dependence activity in mice; Active; type: functional, organism-based
[6] = biological target: GABA-A receptor; anion channel; experiment: (§2) Displacement of [3H]flunitrazepam from GABA-A benzodiazepine receptor of rat cortical membranes; type: cell membranes, Membrane
How it was run: (§3)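 Rat membranes incubated 60 min at 4 °C with [3H]flunitrazepam, 50 µg membrane protein and graded test drug in 200 µL containing NaCl, 10 mM Hepes/Tris pH 7.4 and 1 mM MgCl2; bound ligand separated by rapid filtration on GF/B; mean affinity, SE ≤10% of mean.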

Mus musculus [7] = experiment: In vivo acute electroshock physical dependence activity in mice; Not active.; type: functional, organism-based
[8] = biological target: T2, GABA-A receptor; anion channel (Rattus norvegicus); experiment: Inhibition of [35S]TBPS binding to GABA-A Benzodiazepine receptor of rat brain membranes; type: cell membranes; conditions: Membrane
Mus musculus [9] = experiment: In vivo efficacy is evaluated by percent control of cerebellar GMP levels in (drug+stress) treated mice/mice under stress; type: functional; design: concentration or dose not given beside the values
How it was run: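 Male CF-1 mice given drug orally in vehicle 122 before electric footshock stress, controls given vehicle (1 mL/100 g); killed 30 min after treatment; cerebellum homogenized in 1% perchloric acid, iced 30 min, boiled 5 min, spun 17000g 20 min; supernatant cGMP by radioimmunoassay, expressed as % of stress control.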

[10] = biological target: T2, GABA-A receptor; anion channel (Rattus norvegicus); experiment: as §2; type: cell membranes; design: concentration or dose not given beside the values; conditions: Membrane, concentration not given here; how it was run: as §3
[11] = biological target: GABA A receptor alpha-3/beta-2/gamma-2 (Homo sapiens) (UniProt P47870+P18507+P34903); experiment: In vitro GABA-mediated chloride current in A293 cells expressing GABA-A benzodiazepine receptor alpha-3-beta-2-gamma-2 subunits at 5 uM; type: functional, cell-based; conditions: HEK293

Row | Change in Cl- current [1] | Shift [2] | Change in Cl- current [3] | Ki [6] | Shift [8] | inhibition [10] | Change in Cl- current [11] | Compound | ED50 (Rattus norvegicus) | ED50 (Mus musculus [4]) | Acute electroshock activity (Mus musculus [5]) | Acute electroshock activity (Mus musculus [7]) | Control (Mus musculus [9])
1 | 0.5 | 0.41 | 1 | 277 nM | – | – | – | C[C@H]1CN(C(=O)N2Cc3c(C(=O)OC(C)(C)C)ncn3-c3ccc(C(F)(F)F)cc32)C[C@H](C)N1 | 39.7 mg/kg | > 30 mg/kg | Active | – | –
2 | – | – | 0.68 | – | 0.69 | – | – | CN(C)C(=O)N1Cc2c(-c3noc(C4CC4)n3)ncn2-c2ccccc21 [PNU-91571] | 21 mg/kg | 1 mg/kg | – | inactive | 61%
3 | 0.35 | 0.32 | 0.83 | 15.1 nM | – | 3.4% | – | CC(C)(C)OC(=O)c1ncn2c1CN(C(=O)N1CCN(c3ccccn3)CC1)c1cc(Cl)ccc1-2 | > 50 mg/kg | > 30 mg/kg | Active | – | –
4 | – | – | 0.35 | 5.56 nM | 0.51 | – | – | CN(C)C(=O)N1Cc2c(C(=O)OC(C)(C)C)ncn2-c2ccc(Cl)cc21 | 10.5 mg/kg | – | – | – | –
5 | 0.5 | 0.67 | 0 | 37.8 nM | – | 19% | – | C[C@@H]1CN(C(=O)N2Cc3c(C(=O)OC(C)(C)C)ncn3-c3ccc(Cl)cc32)C[C@H](C)N1CC(F)(F)F | 42 mg/kg | > 30 mg/kg | – | inactive | –
6 | – | 0.77 | 1.14 | 3.2 nM | – | 47% | – | CC1(C)CN(C(=O)N2Cc3c(C(=O)OC(C)(C)C)ncn3-c3ccc(Cl)cc32)CC(C)(C)N1 | 3.7 mg/kg | > 30 mg/kg | Active | – | 40%
7 | – | 0.22 | 0.71 | 56.3 nM | – | 49% | – | C[C@@H]1CN(C(=O)N2Cc3c(C(=O)OC(C)(C)C)ncn3-c3cccc(Cl)c32)C[C@H](C)N1C | > 50 mg/kg | > 30 mg/kg | – | inactive | 102%
8 | 0.8 | 0.54 | 0.7 | 42.8 nM | – | 21% | – | C[C@H]1CN(C(=O)N2Cc3c(C(=O)OC(C)(C)C)ncn3-c3ccc(C(F)(F)F)cc32)CCN1 | 25 mg/kg | > 30 mg/kg | – | inactive | 82%
9 | – | 0.26 | 0.81 | 31.4 nM | – | 17% | – | C[C@@H]1CN(C(=O)N2Cc3c(C(=O)OC(C)(C)C)ncn3-c3ccc(C(F)(F)F)cc32)C[C@H](C)N1C | 6.2 mg/kg | 21.8 mg/kg | Active | – | –
10 | – | 0.11 | 1.37 | 9.5 nM | – | 64% | 0.56 | Cc1ccc2c(c1)N(C(=O)N1C[C@@H](C)N(C)[C@@H](C)C1)Cc1c(C(=O)OC(C)(C)C)ncn1-2 | 1.6 mg/kg | > 30 mg/kg | Active | – | 57%
11 | – | 1.02 | 1.71 | 90.2 nM | – | 32% | 0.69 | CC1CN(C)CC(C)N1C(=O)N1Cc2c(C(=O)OC(C)(C)C)ncn2-c2ccc(Cl)cc21 (stereo not drawn) | 6.2 mg/kg | > 30 mg/kg | – | inactive | 100%
12 | – | 1.23 | 0.96 | 19.9 nM | – | 94% | 1.08 | C[C@@H]1CN(C(=O)N2c3cc(Cl)ccc3-n3cnc(C(=O)OC(C)(C)C)c3C2(C)C)C[C@H](C)N1 | 0.4 mg/kg | – | Active | – | 30%
13 | 0.8 | 0.12 | 0.1 | 6.71 nM | – | 74% | – | C[C@H]1CN(C(=O)N2Cc3c(C(=O)OC(C)(C)C)ncn3-c3ccc(Cl)cc32)CCN1 | 1.2 mg/kg | > 30 mg/kg | Active | – | 56%
14 | – | – | 0.14 | 2.47 nM | 0 | – | – | CC(C)(C)OC(=O)c1ncn2c1CN(C(=O)N1CCOCC1)c1ccccc1-2 | > 50 mg/kg | – | – | – | –
15 | 1.1 | 0.21 | 0.5 | 4.35 nM | – | 11% | – | CN1CCN(C(=O)N2Cc3c(C(=O)OC(C)(C)C)ncn3-c3ccc(Cl)cc32)CC1(C)C | 35.3 mg/kg | > 30 mg/kg | – | inactive | –
16 | 0.94 | 0.15 | 0.5 | 10.5 nM | – | 84% | – | CCCC(=O)O.CCN1[C@H](C)CN(C(=O)N2Cc3c(C(=O)OC(C)(C)C)ncn3-c3ccc(Cl)cc32)C[C@@H]1C | 3.7 mg/kg | > 30 mg/kg | – | inactive | 88%
17 | 0.8 | 0.81 | 1 | 10.9 nM | – | 10% | – | CC(C)(C)OC(=O)c1ncn2c1CN(C(=O)N1CCN(CC(F)(F)F)CC1)c1cc(Cl)ccc1-2 | > 50 mg/kg | > 30 mg/kg | – | inactive | –
18 | 0.5 | 0.18 | 0.17 | 4.48 nM | – | 68% | – | CC1CN(C(=O)N2Cc3c(C(=O)OC(C)(C)C)ncn3-c3ccc(Cl)cc32)CCN1 (stereo not drawn) | 8.8 mg/kg | > 30 mg/kg | Active | – | –
19 | 1.1 | 0.59 | 0.4 | 17.9 nM | – | 32% | – | Cc1ccc2c(c1)N(C(=O)N1CCN[C@@H](C)C1)Cc1c(C(=O)OC(C)(C)C)ncn1-2 | 25 mg/kg | > 30 mg/kg | Active | – | 55%
20 | – | 0.94 | 0.79 | 4.66 nM | – | 22% | – | CC(=O)N1[C@H](C)CN(C(=O)N2Cc3c(C(=O)OC(C)(C)C)ncn3-c3ccc(Cl)cc32)C[C@@H]1C | 14.8 mg/kg | > 30 mg/kg | Active | – | –
21 | 1.3 | 0.77 | 1.3 | 25.6 nM | – | 17% | – | Cc1ccc2c(c1)N(C(=O)N1C[C@H](C)N[C@@H](C)C1)Cc1c(C(=O)OC(C)(C)C)ncn1-2 | 7.4 mg/kg | > 30 mg/kg | Active | – | 79%
22 | – | 0.57 | 0.98 | 10.9 nM | – | 29% | 0.44 | CN1CCN(C(=O)N2Cc3c(C(=O)OC(C)(C)C)ncn3-c3ccc(Cl)cc32)CC1 | 7.4 mg/kg | 11 mg/kg | – | – | 94%
23 | 0.42 | 0.76 | 0.75 | 5.39 nM | – | 24% | – | CC(C)(C)OC(=O)c1ncn2c1CN(C(=O)N1CCN(C3CC3)CC1)c1cc(Cl)ccc1-2 | 12.5 mg/kg | > 30 mg/kg | – | inactive | –
24 | 0.33 | -0.01 | 0 | 3.03 nM | – | 13% | – | CC1(C)CN(C(=O)N2Cc3c(C(=O)OC(C)(C)C)ncn3-c3ccc(Cl)cc32)CCN1 | > 50 mg/kg | > 30 mg/kg | – | inactive | –
25 | 0.84 | 0.38 | 0.3 | 4.66 nM | – | 55% | 0.1 | Cc1ccc2c(c1)N(C(=O)N1C[C@@H](C)N[C@@H](C)C1)Cc1c(C(=O)OC(C)(C)C)ncn1-2 | – | > 30 mg/kg | Active | – | 73%
26 | 0.7 | 0.27 | 0 | 2.34 nM | – | 78% | – | C[C@H]1NCCN(C(=O)N2Cc3c(C(=O)OC(C)(C)C)ncn3-c3ccc(Cl)cc32)[C@H]1C | 0.7 mg/kg | > 30 mg/kg | Active | – | 70%
27 | – | 1.43 | 2.6 | 39.7 nM | – | 84% | 0.68 | C[C@@H]1CN(C(=O)N2c3cc(Cl)ccc3-n3cnc(C(=O)OC(C)(C)C)c3C2(C)C)C[C@H](C)N1C | 0.6 mg/kg | > 30 mg/kg | Active | – | 38%
